Each block holds one compound with its values, some of them ahead of it.
Tests used:
WM3248 = test: Cell viability assay, WM3248 melanoma cell line; format: cell-based; settings: WM3248 cells
A375 = test: Cell viability assay, A375 melanoma cell line; format: cell-based; settings: A375 cells
[1] = system: SKM28, SKMel3, WM3248, A375, SW480; test: Cell viability assay, all five cancer cell lines together; format: cell-based
SKMel3 = test: Cell viability assay, SKMel3 melanoma cell line; format: cell-based; settings: read-out: IC50 SKMel3; SKMel3 cells
[2] = starting compounds; cited from earlier work
Stability in DMSO = format: physicochemical
Mouse pharmacokinetics = format: in vivo; settings: single I.V. 3 mg/kg or P.O. 10 mg/kg
Summary of the method: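 Single dose to mice, either intravenous at 3 mg/kg or oral at 10 mg/kg. Three animals per time point. Plasma concentration–time profiles were used for observed and calculated PK parameters. Animals were watched for treatment-related toxicological signs throughout.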

Aggregation by NMR = format: physicochemical; settings: Tris buffer
Summary of the method: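 Compound aggregation checked by WaterLOGSY in the NMR binding-assay buffer at three theoretical concentrations, with 200 μM 4-trifluoromethyl benzoic acid as internal reference. Solubility was checked in PBS and Tris buffer by ¹H 1D spectra. Data were processed with 2 Hz exponential line broadening before Fourier transformation.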

Compound: 4-(1-Methyl-1H-imidazol-5-yl)-6-(piperidin-4-yl)-N-(3-(trifluoromethyl)phenyl)-1,3,5-triazin-2-amine [Compound 8]
decrease of activity on WM3248 compared to 1 (WM3248): ~10 fold
effect on A375 (in words) (A375): annihilating the effect on A375
IC50 (A375; read-out: IC50 A375): > 100 µM

Compound: 4-(Piperidin-4-yl)-6-(pyrrolidin-2-yl)-N-(3-(trifluoromethyl)phenyl)-1,3,5-triazin-2-amine [Compound 10]
antiproliferative activity in the cancer cell lines (in words) [1]: complete loss of activity
IC50 (SKMel3): > 100 µM

Compound: CN(C)c1cccc(Nc2cc(-c3ccccc3)nc(C3CCNCC3)n2)c1 [ARN22089]
aggregation by NMR at 100 μM [2]: showed aggregation

Compound: FC(F)(F)c1cccc(Nc2cc(-c3ccccc3)nc(C3CCNCC3)n2)c1 [ARN25062]
aggregation by NMR at 100 μM [2]: showed aggregation

Compound: FC(F)(F)c1cccc(Nc2nc(C3=CCNCC3)nc(-c3ccsc3)n2)c1 [Compound 11, 4-(1,2,3,6-Tetrahydropyridin-4-yl)-6-(thiophen-3-yl)-N-(3-(trifluoromethyl)phenyl)-1,3,5-triazin-2-amine]
stability in DMSO (Stability in DMSO): slight instability in DMSO

Compound: COc1ccc(Nc2nc(-c3ccccc3)cc(C3CCNCC3)n2)cc1OC [Compound 15, N-(3,4-Dimethoxyphenyl)-4-phenyl-6-(piperidin-4-yl)pyrimidin-2-amine]
tolerability during the PK studies (Mouse pharmacokinetics): well tolerated by all animals

Compound: FC(F)(F)c1cc(Nc2nc(-c3ccccc3)cc(C3CCNCC3)n2)ccn1 [Compound 20, 4-Phenyl-6-(piperidin-4-yl)-N-(2-(trifluoromethyl)pyridin-4-yl)pyrimidin-2-amine]
tolerability during the PK studies (Mouse pharmacokinetics): well tolerated by all animals

aggregation by NMR (50 μM) (Aggregation by NMR): showed aggregation
Compound: Cn1ccc2ccc(Nc3cc(-c4ccccc4)nc(C4CCNCC4)n3)cc21 [Compound 25, 1-Methyl-N-(6-phenyl-2-(piperidin-4-yl)pyrimidin-4-yl)-1H-indol-6-amine]
